# Granule exo inh: LAMP-1 surface exposure blockers, TALL-104 cells – cell-based, flow cytometry, MLPCN library, primary screen; 0.66% of 360,000 active; TALL-104 LAMP-1 surface exposure; cells stimulated with thapsigargin and PMA; AID 651702, 2012; inhibition, % at 10 µM;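 active means inhibition above about 55%, limit read from the data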
# ABHD5 PLIN5 PPI: ABHD5-PLIN5 interaction inhibitors, primary screen, cell lysate, split luciferase complementation, luminescence | Perilipin-5 (Homo sapiens) + 1-acylglycerol-3-phosphate O-acyltransferase ABHD5 (Homo … | Split G. princeps luciferase complementation, 4 h | inhibition, % at 4 µM | 0.78% of 360,000 active;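 active means inhibition above the mean inhibition across every tested compound plus 3 SD, cut at about 22% in these data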;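 further: 0% = DMSO only wells and the 100% control is not disclosed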
# PfGluPho inh: PfG6PD enzyme inhibitors, primary screen, biochemical, fluorescence intensity, uHTS | PfGluPho enzyme, NADPH resazurin-diaphorase fluorescence | inhibition, % at 20 µM | 0.78% of 350,000 active;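 active means inhibition reaching at least a set limit at 20 µM in the primary screen, cut at about 59% in these data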;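 further: 0% = DMSO wells with substrate and 100% = DMSO wells lacking glucose-6-phosphate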
# HKDC1 inh: HKDC1 hexokinase inhibitors, primary screen, biochemical, fluorescence, uHTS | 0.16% of 340,000 active | recombinant HKDC1, G6PDH/diaphorase resazurin coupled fluorescence | inhibition, % at 20 µM;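 active means inhibition above about 35% when tested at 20 µM, limit read from the data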;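 further: plate controls were DMSO wells with enzyme for no effect and DMSO wells lacking enzyme for full effect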
# Target sequence (Q2TB90 whole entry, looked up): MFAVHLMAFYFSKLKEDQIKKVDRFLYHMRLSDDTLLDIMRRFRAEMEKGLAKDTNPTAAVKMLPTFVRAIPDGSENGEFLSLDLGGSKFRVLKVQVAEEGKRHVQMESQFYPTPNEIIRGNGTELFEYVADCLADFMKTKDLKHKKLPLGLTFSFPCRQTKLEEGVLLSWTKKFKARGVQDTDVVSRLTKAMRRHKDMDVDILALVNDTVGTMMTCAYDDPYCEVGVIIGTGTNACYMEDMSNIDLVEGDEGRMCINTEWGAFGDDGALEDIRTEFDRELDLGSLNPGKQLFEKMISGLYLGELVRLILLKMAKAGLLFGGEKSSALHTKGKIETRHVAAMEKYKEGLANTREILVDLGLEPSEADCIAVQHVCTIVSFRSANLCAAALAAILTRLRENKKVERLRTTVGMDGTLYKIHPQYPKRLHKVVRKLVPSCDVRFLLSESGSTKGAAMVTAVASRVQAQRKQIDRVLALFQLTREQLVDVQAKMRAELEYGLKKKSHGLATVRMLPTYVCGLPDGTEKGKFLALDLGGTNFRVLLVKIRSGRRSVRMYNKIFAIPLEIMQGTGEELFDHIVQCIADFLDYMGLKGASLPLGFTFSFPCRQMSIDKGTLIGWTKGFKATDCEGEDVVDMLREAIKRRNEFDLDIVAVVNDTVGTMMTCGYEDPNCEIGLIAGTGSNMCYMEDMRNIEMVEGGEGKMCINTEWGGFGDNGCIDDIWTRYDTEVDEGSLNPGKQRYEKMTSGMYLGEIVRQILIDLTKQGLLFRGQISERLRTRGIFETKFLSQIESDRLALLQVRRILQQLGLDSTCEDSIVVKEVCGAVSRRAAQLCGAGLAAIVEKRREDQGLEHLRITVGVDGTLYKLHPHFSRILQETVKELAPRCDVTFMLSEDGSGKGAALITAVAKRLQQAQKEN
#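 Incubation: 90 min at room temperature in dark / Material: recombinant HKDC1 (HK5) hexokinase enzyme, produced in-house / Quantity: enzyme 5 µg/mL final / Compound: one dose of 20 µM, 1% DMSO / Reagent: glucose and ATP substrates / Buffer or medium: Tris pH 8.0 buffer with MgCl2, Tween-20, BSA, BME / Technique: resorufin fluorescence at 613 nm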
# PfGluPho conf: PfG6PD inhibitors, hit retest, confirmation, biochemical, fluorescence intensity, single concentration. recombinant PfGluPho, NADPH-diaphorase-resazurin fluorescence. inhibition, % at 20 µM. shares compounds with PfGluPho inh. 34% of 2,400 active. AID 504753, 2011;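 active means inhibition of at least 50% at 20 µM in any single replicate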;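 further: 0% = DMSO with substrate and 100% = DMSO lacking glucose-6-phosphate substrate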
# Diaph ctr 10uM: diaphorase inhibitors and chemical oxidizers, confirmation, counter-screen for P. falciparum G6PD inhibitor project, biochemical, fluorescence intensity, 10 µM NADPH. 39% of 820 active. shares compounds with PfGluPho inh. diaphorase-coupled resazurin reduction, NADPH 10 uM. inhibition, % at 20 µM;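 active means average inhibition reaching 50% or more with the compound at 20 µM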;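 further: resorufin red fluorescence formed as diaphorase reduces resazurin using NADPH; 0% = DMSO with enzyme and 100% = DMSO without enzyme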
# Diaphorase 30uM: diaphorase inhibitors and chemical oxidizers, confirmation, counter-screen for P. falciparum G6PD inhibitor project, biochemical, fluorescence intensity, 30 µM NADPH | shares compounds with PfGluPho inh | Diaphorase/resazurin coupled assay, resorufin fluorescence | inhibition, % at 20 µM | 29% of 820 active | AID 504863, 2011;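 active means inhibition averaging 50% or more, tested at 20 µM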;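 further: 0% = DMSO with enzyme and 100% = DMSO wells lacking diaphorase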
# An asterisk follows results filed as active; / = no result given. An excerpt weighted towards active compounds, which were near 2.2% of everything screened.
SMILES,Granule exo inh,ABHD5 PLIN5 PPI,PfGluPho inh,HKDC1 inh,PfGluPho conf,others
COc1ccc(-n2c(C)cc(C(=O)CSc3nnc(-c4ccoc4C)n3C)c2C)cc1,-1.5,3.0,66.7*,-1.1,45.5,
Oc1cccc2c(NC(=S)Nc3ccc(OC(F)F)cc3)cccc12,7.4,-25.7,62.1*,3.7,-17.3,
Cc1ccc(S(=O)(=O)NC(=O)Nc2ccc(N(C)C)cc2)cc1,0.9,-1.6,73.3*,9.0,21.1,
COc1ccc(CC(=O)NC(C)c2ccc(S(N)(=O)=O)cc2)cc1S(=O)(=O)N1CCOCC1 (configuration not stated),-2.1,2.5,2.8,-5.0,/,
COc1ccc(N2CSC3=C(C#N)C(c4cccc(OC)c4OC)CC(=O)N3C2)cc1 (configuration not stated),-2.3,-15.7,89.4*,15.1,37.0,
COc1ccc(Nc2cc(C)c3ccccc3n2)cc1,0.6,-0.9,65.6*,1.0,-1.3,
O=C(COc1cccc(C(F)(F)F)c1)N1CCN(c2ccc(O)cc2)CC1,2.3,2.7,60.7*,7.5,0.9,
CCC(C)C(=O)Nc1nc(-c2ccc3c(c2)NC(=O)CO3)cs1 (configuration not stated),-4.3,-8.5,64.4*,5.4,14.4,
O=C1Nc2ccc(S(=O)(=O)NCc3ccco3)c3cccc1c23,1.9,16.9,62.9*,21.8,43.5,
CCOC(=O)c1sc(=S)n(C)c1NC(=O)c1ccccc1,-5.0,-4.0,64.1*,-12.5,27.7,
O=C(CN1C(=O)NC2(CCc3ccccc32)C1=O)NCc1ccc(F)cc1 (configuration not stated),-3.7,1.6,-10.8,3.3,/,
O=S(=O)(c1ccc(=S)[nH]c1)N1CCCC1,-2.4,-10.4,59.8*,8.8,40.6,
Cc1ccc(NC(=S)NNC(=O)c2cccc([N+](=O)[O-])c2)cc1Cl,26.5,-9.4,-3.0,-9.7,/,
O=C1/C(=C/Nc2ccc3c(c2)OCO3)CCc2ccccc21,97.9*,-7.0,88.0*,34.6,40.9,
C#CCOCCOCCOCCNc1nc(N2CCN(C(=O)CCCCCCCCCCNC(=O)[C@H](CCCCN)n3cc(C[C@@H](C)CC)nn3)CC2)nc(N2CCN(C(=O)CCCCCCCCCCNC(=O)[C@H](CCCCN)n3cc(C[C@@H](C)CC)nn3)CC2)n1,-12.0,58.1*,73.8*,4.4,-19.7,
CCCCn1nnnc1C(c1ccnc2ccccc12)N1CCN(C/C=C/c2ccccc2)CC1 (configuration not stated),-5.9,-7.4,/,/,/,
COc1cccc(C(=O)Nc2ccc(Cl)c(C(F)(F)F)c2)c1,4.9,-2.3,65.0*,2.7,-15.4,
CN(C(=S)NC(=O)C1CC1)c1ccc(O)cc1,-1.2,-5.4,60.5*,1.7,-0.7,
CCOc1cc(C(=O)N(C)CC(=O)Nc2cccc(F)c2)ccc1OCC(=O)N1CCCCC1,-0.1,-0.1,-5.9,-9.5,/,
COc1ccccc1Nc1nnc(SCC(=O)c2c(N)n(C3CC3)c(=O)[nH]c2=O)s1,-1.1,-1.3,11.3,-5.0,/,
COc1ccc(NC(=S)N(CCCN2CCOCC2)Cc2cn(C)c3ccccc23)cc1,-1.2,-1.7,15.1,-10.8,/,
Cc1nn(-c2ccccc2)c2c1CC(=O)Nc1ccccc1-2,7.4,-14.0,25.3,-1.6,/,
Cc1ccc2nc(-c3ccc(NC(=S)NC(=O)C(C)C)cc3)sc2c1,49.0,-3.1,-0.8,3.1,/,
CN1CCc2c(sc3c2c(=O)n(-c2ccccc2)c2nnc(SCc4ccccc4)n32)C1,-0.3,-2.7,60.2*,8.1,44.9,
O=C(CN1C(=O)C(=O)c2ccccc21)c1ccccc1,25.4,-4.6,0.6,9.0,/,
SMILES,Granule exo inh,ABHD5 PLIN5 PPI,PfGluPho inh,HKDC1 inh,PfGluPho conf,others
CC1CCCC(C)N1C(=O)COC(=O)CSc1ccc([N+](=O)[O-])cc1 (configuration not stated),-0.2,9.5,64.0*,7.5,1.4,
Cc1ccc(S(=O)(=O)Oc2cccc(/C=N/n3cnnc3)c2)cc1,-1.2,3.1,77.4*,-1.0,37.0,
CCOc1ccc(-c2csc(NC(=O)c3cccc(N4C(=O)CCC4=O)c3)n2)cc1,-2.2,11.5,38.7,-1.3,/,
COCCn1nnnc1C(c1ccc(C)cc1)N1CCN(Cc2ccc3c(c2)OCO3)CC1 (configuration not stated),0.2,-0.2,-12.1,-7.0,/,
CSc1nc(=NC(C)=O)ss1,0.6,-5.7,68.1*,-8.7,37.6,
c1ccc(OCCSc2nnc3sc4ccccc4n23)cc1,2.5,-5.5,105.0*,11.2,97.5*,Diaph ctr 10uM=88.2*;Diaphorase 30uM=73.8*
NC(=O)c1ccccc1N/C=C/C(=O)c1ccc(Cl)cc1,-1.8,2.0,4.5,-3.0,/,
Cc1cc(C)cc(-n2cc[nH]c2=S)c1,-3.9,-2.4,20.8,-0.2,/,
COC(=O)C(CCSC)NC(=O)c1cc2c(n(-c3ccccc3)c1=O)CC(C)(C)CC2=O (configuration not stated),-2.3,10.1,-10.0,-3.6,/,
CCOC(=O)c1c(C)n(C)c2cc(Br)c(O)c(O)c12,3.1,4.3,68.5*,0.5,17.6,
CCOC(=O)/C=C(\C)Sc1cc(=O)oc2ccccc12,-0.6,0.3,3.0,4.7,/,
CCCCC[C@H](C)N1C[C@H](COCc2ccccc2)Oc2cc(N3CC[C@H](N(C)C)C3)ccc2S1(=O)=O,52.9,13.3,/,/,/,
O=C(N1CCCCC1)N1CCN(C(c2ccccc2)c2ccccc2)CC1,0.1,-8.0,-3.7,-3.2,/,
Cc1ccc(-n2c(C(C)C)nc3oc4ccccc4c(=O)c3c2=O)cc1,-4.6,-4.7,15.8,0.2,/,
O=C(/C=C/c1cccc(F)c1)Nc1ccc(S(=O)(=O)N2CCOCC2)cc1,1.6,-6.8,0.1,7.7,/,
O=C(NCc1ccco1)c1cccnc1-c1nc2ccccc2s1,1.1,-3.7,59.7*,8.0,25.3,

# Bioassay records as filed in PubChem BioAssay.
